Calls of active or inactive are those of the source. The calls are words filed in the database; no cut-off is given here.
Legend:
[1] = Agonist activity at beta-adrenergic receptor in Hartley guinea pig ileum assessed as maximal relaxation; assay type: tissue-based; details: Cavia porcellus
[2] = Agonist activity at alpha-adrenergic receptor in Hartley guinea pig aorta assessed as maximal contraction; assay type: tissue-based, Cavia porcellus
Outline: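 Aortic strip from 250-300 g male Hartley guinea pigs, in 10 mL Tyrode's solution at 37 °C aerated with 95% O2/5% CO2. Full concentration range, 0.1 to 100 μM. Response is percent of maximal contraction (largest contraction per dose relative to the maximum for (±)-NE). EC50 ± SD estimated from eight dose-response curves.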

[3] = Agonist activity at beta-adrenergic receptor in Hartley guinea pig atria assessed as maximal increase in contraction rate; design: species or system Cavia porcellus
Outline: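 Atria from 250-300 g male Hartley guinea pigs, bathed in 10 mL Tyrode's at 37 °C under 95% O2/5% CO2, dosed at 0.1 to 100 μM. Contraction rate read 60 s after each dose against the pre-experiment rate and expressed as percent of the maximal increase given by (±)-NE. EC50 ± SD from eight dose-response curves.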

[4] = molecular target: Adrenergic receptor alpha; assay: Agonist activity at alpha-adrenergic receptor in Sprague-Dawley rat cerebral cortex assessed as [3H]cAMP accumulation by liquid scintillation spectroscopy in presence of propranolol; assay type: functional, tissue-based
Outline: (§1)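 Male Sprague-Dawley rat cerebral cortical slices (260 μm, cross-chopped) are preincubated 15 min in Krebs-Ringer bicarbonate glucose buffer, labelled 40 min at 37 °C with adenine (30 μM) plus [3H]adenine, then equilibrated 5 min. Amines are applied at 1 to 100 μM for 10 min, with propranolol 10 μM for α responses and phentolamine 10 μM for β responses. Cyclic [3H]AMP is isolated from TCA extracts on a double column, corrected for carrier recovery and reported as percent conversion. EC50 from six dose-response curves.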

[5] = molecular target: Adrenergic receptor alpha; assay: Displacement of [3H]WB4101 from alpha-adrenergic receptor in Sprague-Dawley rat cerebral cortical membrane
[6] = species on record: Cavia porcellus; assay: Agonist activity at alpha-adrenergic receptor in Hartley guinea pig aorta assessed as maximal contraction in presence of alpha-adrenergic receptor antagonist phentolamine; assay type: tissue-based
[7] = species on record: Cavia porcellus; assay: Agonist activity at alpha-adrenergic receptor in Hartley guinea pig aorta assessed as maximal contraction in presence of beta-adrenergic receptor antagonist propranolol; assay type: tissue-based
[8] = species on record: Cavia porcellus; assay: Agonist activity at beta-adrenergic receptor in Hartley guinea pig atria assessed as maximal increase in contraction rate in presence of alpha-adrenergic receptor antagonist phentolamine
[9] = species on record: Cavia porcellus; assay: Agonist activity at beta-adrenergic receptor in Hartley guinea pig atria assessed as maximal increase in contraction rate in presence of beta-adrenergic receptor antagonist propranolol
[10] = molecular target: Adrenergic receptor alpha (Rattus norvegicus) (UniProt P15823+P23944+P43140+P22086+P19328+P22909); assay: Agonist activity at alpha-adrenergic receptor in Sprague-Dawley rat cerebral cortex assessed as [3H]cAMP accumulation by liquid scintillation spectroscopy in presence of propranolol and phentolamine; assay type: functional, tissue-based
[11] = molecular target: T1, Adrenergic receptor beta (Rattus norvegicus, UniProt P18090+P10608+P26255); assay: Agonist activity at beta-adrenergic receptor in Sprague-Dawley rat cerebral cortex assessed as [3H]cAMP accumulation by liquid scintillation spectroscopy in presence of phentolamine; assay type: functional, tissue-based; outline: as §1
[12] = molecular target: T1, Adrenergic receptor beta; assay: Displacement of [3H]dihydroalprenolol from beta-adrenergic receptor in Sprague-Dawley rat cerebral cortical membrane

SMILES | EC50 [1] [µM] | EC50 [2] [µM] | EC50 [3] [µM] | EC50 [4] [µM] | EC50 [5] [µM] | Activity [6] | Activity [7] | Activity [8] | Activity [9] | Activity [10] | EC50 [11] [µM] | EC50 [12] [µM]
NCC(O)c1ccc(O)c(O)c1 (configuration not stated) | 15.6 | 2.6 | 0.7 | – | – | – | – | – | – | – | – | –
Cl.NCC(O)c1cc(O)c(O)cc1F (racemic) | – | 2.5 | 72 | 5 | 3 | inactive | Active | Active | inactive | inactive | – | –
Cl.NCC(O)c1ccc(O)c(O)c1F (racemic) | – | 110 | 0.6 | > 100 | > 100 | inactive | Active | Active | inactive | Active | – | –
Cl.NCC(O)c1cc(O)c(O)c(F)c1 (racemic) | 44 | 2.4 | 0.11 | 5 | 15 | inactive | Active | Active | inactive | – | 2 | 4

Source: ChEMBL document CHEMBL3244228, “Synthesis and biological properties of 2-, 5-, and 6-fluoronorepinephrines” (J Med Chem, 1979)
